Experimental findings from ChEMBL document CHEMBL2417458, “New potent and selective polyfluoroalkyl ketone inhibitors of GVIA calcium-independent phospholipase A2” (Bioorg Med Chem, 2013) are described below.

The target in assay [1] is T1, 85/88 kDa calcium-independent phospholipase A2 (Homo sapiens) (UniProt O60733).
T1 sequence (whole entry): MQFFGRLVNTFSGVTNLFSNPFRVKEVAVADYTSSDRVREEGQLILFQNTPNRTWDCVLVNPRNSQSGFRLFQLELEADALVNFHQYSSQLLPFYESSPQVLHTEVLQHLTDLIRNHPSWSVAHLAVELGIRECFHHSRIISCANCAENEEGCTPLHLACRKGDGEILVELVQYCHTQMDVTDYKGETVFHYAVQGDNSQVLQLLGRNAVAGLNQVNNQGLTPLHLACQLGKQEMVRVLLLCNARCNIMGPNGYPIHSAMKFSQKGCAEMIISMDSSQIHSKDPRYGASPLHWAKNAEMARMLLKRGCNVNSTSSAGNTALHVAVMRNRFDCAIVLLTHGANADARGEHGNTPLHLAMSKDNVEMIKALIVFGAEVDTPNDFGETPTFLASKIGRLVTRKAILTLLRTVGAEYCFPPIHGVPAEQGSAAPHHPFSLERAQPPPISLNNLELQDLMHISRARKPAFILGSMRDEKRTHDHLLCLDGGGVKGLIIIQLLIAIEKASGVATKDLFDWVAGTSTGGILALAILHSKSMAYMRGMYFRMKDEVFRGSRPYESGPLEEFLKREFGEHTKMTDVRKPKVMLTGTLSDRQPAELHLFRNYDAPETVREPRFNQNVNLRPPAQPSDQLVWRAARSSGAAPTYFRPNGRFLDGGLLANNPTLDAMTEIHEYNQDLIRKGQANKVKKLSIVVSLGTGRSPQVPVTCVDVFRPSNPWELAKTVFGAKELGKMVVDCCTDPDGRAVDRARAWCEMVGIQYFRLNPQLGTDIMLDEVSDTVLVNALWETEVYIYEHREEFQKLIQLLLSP
In words: Inhibition of human group 6A calcium-independent PLA2 at 0.091 mole fraction in mixed-micelles by modified Dole assay.

The target of assay [2] is T2, Phospholipase A2 group V (Homo sapiens) (UniProt P39877).
T2 sequence (whole entry): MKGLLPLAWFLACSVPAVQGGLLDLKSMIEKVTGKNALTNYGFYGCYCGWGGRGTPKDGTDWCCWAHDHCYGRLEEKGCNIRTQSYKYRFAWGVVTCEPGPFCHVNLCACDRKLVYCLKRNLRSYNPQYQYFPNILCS
In words: Inhibition of human group 5 secretory PLA2 at 0.091 mole fraction in mixed-micelles by modified Dole assay.

Assay [3] deals with T3, Cytosolic phospholipase A2 (Homo sapiens) (UniProt P47712).
T3 sequence (whole entry): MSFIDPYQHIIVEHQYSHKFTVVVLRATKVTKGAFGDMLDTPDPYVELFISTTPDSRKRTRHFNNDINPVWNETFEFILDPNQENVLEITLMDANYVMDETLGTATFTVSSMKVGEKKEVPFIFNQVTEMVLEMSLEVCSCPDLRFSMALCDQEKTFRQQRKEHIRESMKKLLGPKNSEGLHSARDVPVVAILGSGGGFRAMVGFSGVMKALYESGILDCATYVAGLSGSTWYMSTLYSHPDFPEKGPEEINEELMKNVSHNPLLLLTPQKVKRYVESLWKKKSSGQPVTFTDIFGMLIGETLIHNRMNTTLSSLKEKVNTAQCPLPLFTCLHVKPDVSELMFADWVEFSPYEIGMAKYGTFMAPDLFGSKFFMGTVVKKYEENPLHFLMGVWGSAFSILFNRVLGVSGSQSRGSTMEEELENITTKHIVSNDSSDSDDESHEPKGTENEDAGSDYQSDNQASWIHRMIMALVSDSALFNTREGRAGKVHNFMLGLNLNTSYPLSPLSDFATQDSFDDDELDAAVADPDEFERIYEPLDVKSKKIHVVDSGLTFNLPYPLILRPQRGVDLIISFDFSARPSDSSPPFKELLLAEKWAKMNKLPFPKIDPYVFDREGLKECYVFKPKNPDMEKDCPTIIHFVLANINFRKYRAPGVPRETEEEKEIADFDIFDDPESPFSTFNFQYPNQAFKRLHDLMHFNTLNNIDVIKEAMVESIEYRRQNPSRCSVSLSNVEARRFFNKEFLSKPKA
Put plainly: Inhibition of human group 4A cytosolic PLA2 at 0.091 mole fraction in mixed-micelles by modified Dole assay. The procedure, abridged: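 Buffer was 100 mM HEPES pH 7.5 with 90 μM CaCl2, 2 mM DTT and 0.1 mg/ml BSA. Inhibitor was screened at 0.091 mole fraction. Values are average percent inhibition, and 25% or less was scored as no inhibition.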

Assay [4] concerns the target T1, 85/88 kDa calcium-independent phospholipase A2 (Homo sapiens). Put plainly: Inhibition of human group 6A calcium-independent PLA2 treated in mixed-micelles by modified Dole assay. In outline:
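Typically 7 mole fractions from 0.00091 to 0.091 were tested. XI(50) is the inhibitor mole fraction giving 50% inhibition, from a symmetrical sigmoidal regression of % inhibition versus log concentration.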

The target in assay [5] is T3, Cytosolic phospholipase A2 (Homo sapiens). In words: Inhibition of human group 4A cytosolic PLA2 treated in mixed-micelles by modified Dole assay. In outline:
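Buffer was 100 mM HEPES pH 7.5 containing 90 μM CaCl2, 2 mM DTT and 0.1 mg/ml BSA. About 7 inhibitor mole fractions between 0.00091 and 0.091 were tested. XI(50) came from a symmetrical sigmoidal nonlinear fit of % inhibition versus log inhibitor.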

For the compound `COc1ccc2cc(CCCCC(=O)C(F)(F)F)ccc2c1`, the figures for the inhibition in assay [1], in assay [2] and in assay [3] were 92.6%, 41.7% and 85.5%, respectively.

On to `COc1ccccc1CCCCC(=O)C(F)(F)C(F)(F)F`, for which the inhibition worked out at 95.5% in assay [1], 39.1% in assay [2] and 30.5% in assay [3]. Besides, the XI50 (mole fraction) in assay [4] came out at 0.0263.

`COc1ccc(CCCCC(=O)C(F)(F)C(F)(F)F)cc1OC`: the inhibition in assay [1] was 78.3%; in assay [2], less than 25%; in assay [3], less than 25%.

Turning to `O=C(CCCCc1cccc2ccccc12)C(F)(F)C(F)(F)C(F)(F)F`, the inhibition in assay [1] is 76.7%; in assay [2], 57.8%; in assay [3], 60.4%.

With `COc1ccc(CCCCC(=O)C(F)(F)C(F)(F)F)cc1`, the inhibition was 99.8% in assay [1], 32.8% in assay [2] and less than 25% in assay [3]. The XI50 (mole fraction) in assay [4] came to 0.0001.

Consider `COc1ccc(CCCCC(=O)C(F)(F)F)cc1OC`, for which the inhibition in assay [1] was 62.5%; in assay [2] it was less than 25%; in assay [3], 28.8%.

With `O=C(CCCCc1ccc(-c2ccccc2)cc1)C(F)(F)C(F)(F)F`, the inhibition in assay [1] was 94.6%; in assay [2], 38.3%; in assay [3], 72.6%. The XI50 (mole fraction) in assay [4] was 0.0134.

With `O=C(CCCCc1cccc2ccccc12)C(F)(F)C(F)(F)F`, the inhibition in assay [1] amounted to 96.4%; in assay [2] it was 29.4%; in assay [3], 64%. For the same compound, the XI50 (mole fraction) in assay [4] was 0.0034.

Take `O=C(CCCCc1ccc(C(F)(F)F)cc1)C(F)(F)F`: the inhibition was determined as 99.9% in assay [1], 30.4% in assay [2] and 83.9% in assay [3]. Moreover, the XI50 (mole fraction) in assay [4] came to 0.0002.

In the case of `O=C(CCCCc1ccc(C(F)(F)F)cc1)C(F)(F)C(F)(F)F`, the inhibition in assay [1] amounted to 98.9%; in assay [2], 36.9%; in assay [3], 62.5%. Further, in assay [4], the XI50 (mole fraction) was 0.0003.

`O=C(CCCCc1ccc2c(c1)OCO2)C(F)(F)F`: the inhibition was 98.7% in assay [1], less than 25% in assay [2] and 41.2% in assay [3]. Moreover, the XI50 (mole fraction) in assay [4] came to 0.0025.

For the compound `COc1ccc(CCCCC(=O)C(F)(F)C(F)(F)F)c(OC)c1`, the inhibition in assay [1] came out at 95.6%; in assay [2], 38.7%; in assay [3], 35.6%. In addition, the XI50 (mole fraction) in assay [4] was found to be 0.0553.

Take `COc1ccccc1CCCCC(=O)C(F)(F)F`: the inhibition was 82.8% in assay [1], less than 25% in assay [2] and 58.9% in assay [3].

As for `O=C(CCCCc1cccc2ccccc12)C(F)(F)F`, the results for the inhibition in assay [1], in assay [2] and in assay [3] were 98.7%, 31.9% and 77.4%, respectively. The XI50 (mole fraction) in assay [4] came out at 0.0018.

Regarding `COc1ccc(CCCCC(=O)C(F)(F)F)c(OC)c1`, the figures for the inhibition in assay [1], in assay [2] and in assay [3] were 89.6%, less than 25% and 64.3%, respectively.

For the compound `O=C(CCc1ccccc1-c1ccccc1)C(F)(F)F`, the inhibition in assay [1] is 75%; in assay [3] it was less than 25%.

With `O=C(CCCc1ccccc1)C(F)F`, the figures for the inhibition in assay [1], in assay [2] and in assay [3] were 86.5%, less than 25% and less than 25%, respectively.

Consider `O=C(CCCCc1ccccc1)C(F)F`, for which the inhibition is 87.4% in assay [1], less than 25% in assay [2] and less than 25% in assay [3].

Turning to `O=C(CCCCc1ccc(F)cc1)C(F)(F)C(F)(F)F`, the inhibition in assay [1] was 98.2%; in assay [2], 29.3%; in assay [3], less than 25%. Moreover, the XI50 (mole fraction) in assay [4] came to 0.0003.

On to `O=C(CCc1ccccc1-c1ccccc1)C(F)(F)C(F)(F)F`, for which the inhibition in assay [1] was 90.4%; in assay [3], less than 25%.

Turning to `O=C(CCCCc1ccc(F)cc1)C(F)(F)F`, the inhibition was 98.5% in assay [1], less than 25% in assay [2] and 41.4% in assay [3]. Moreover, the XI50 (mole fraction) in assay [4] is 0.0002.

Consider `O=C(CCCCc1ccc2c(c1)OCO2)C(F)(F)C(F)(F)F`, for which the inhibition in assay [1] was 99.5%; in assay [2] it was 29.4%; in assay [3] it was 38.3%. The XI50 (mole fraction) in assay [4] was 0.0019.

In the case of `COc1ccc(CCCCC(=O)C(F)(F)F)cc1`, the inhibition in assay [1] is 99.8%; in assay [2], less than 25%; in assay [3], 54.3%. Also, the XI50 (mole fraction) in assay [4] was 0.0001.

Turning to `O=C(CCCCc1ccc(-c2ccccc2)cc1)C(F)(F)F`, the XI50 (mole fraction) was 0.0074 in assay [5] and 0.0189 in assay [4]. Also, the inhibition in assay [1] was 97.9%; in assay [2] it was 40.5%; in assay [3] it was 96.5%.

In the case of `COc1ccc2cc(CCCCC(=O)C(F)(F)C(F)(F)F)ccc2c1`, the results for the inhibition in assay [1], in assay [2] and in assay [3] were 92.5%, 63.1% and 54.7%, respectively.

As a reminder, the inhibition is how much of the control response was suppressed.
